# According to ChEMBL document CHEMBL5236662, “Synthesis and biological evaluation of tert-butyl ester and ethyl ester prodrugs of L-γ-methyleneglutamic acid amides for cancer” (Bioorg Med Chem, 2023):
# Tests used:
# MDA-MB-231 = experiment: Antiproliferative activity against human MDA-MB-231 cells assessed as inhibition of cell growth incubated for 72 hrs by Hoechst 33342/propidium iodide staining based fluorescence analysis; assay type: functional; settings: MDA-MB-231, 72 h
# SK-BR-3 = experiment: Antiproliferative activity against human SK-BR-3 cells assessed as inhibition of cell growth incubated for 72 hrs by Hoechst 33342/propidium iodide staining based fluorescence analysis; assay type: functional; settings: SK-BR-3, 72 h
# MCF7 = experiment: Antiproliferative activity against human MCF7 cells assessed as inhibition of cell growth incubated for 72 hrs by Hoechst 33342/propidium iodide staining based fluorescence analysis; assay type: functional; settings: MCF7, 72 h
# [1] = (§1) Cytotoxicity against human MCF-10A cells assessed as inhibition of cell growth incubated for 72 hrs by Hoechst 33342/propidium iodide staining based fluorescence analysis; assay type: toxicity; settings: human, MCF-10A cells
# [2] = Cytotoxicity against human MCF-10A cells assessed as inhibition of cell growth incubated for 24 hrs by Hoechst 33342/propidium iodide staining based fluorescence analysis; assay type: toxicity; settings: human, MCF-10A cells
# BNC3 = experiment: Antiproliferative activity against human BNC3 cells assessed as suppression of cell growth incubated for 24 to 72 hrs by CCK-8 assay; assay type: functional, cell-based; settings: dose 10-300 µM, time 24-72 hrs
# Outline: (§2)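 Primary patient-derived glioblastoma lines were grown in RPMI 1640 with 10% FBS. Cells were seeded at 3,000 per well and dosed 24 h later at 10, 50, 100, 200 and 300 μM for 24 or 72 h, with BiCNU as control. CCK-8 was added and OD450 read after 2 h at 37 °C. Data are % cell survival, from 3 independent replicates.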
# [3] = Antiproliferative activity against human BNC3 cells assessed as inhibition of cell growth incubated for 72 hrs by CCK-8 assay; assay type: functional, cell-based; settings: BNC3, 72 h; outline: as §2
# WSU-HN30 = experiment: Antiproliferative activity against human WSU-HN30 cells assessed as suppression of cell growth incubated for 24 to 72 hrs by CCK-8 assay; assay type: functional, cell-based; settings: dose 10-300 µM, time 24-72 hrs
# Outline: (§3)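 Radiotherapy-resistant HNSCC lines were used: HN30 from pharynx SCC and HN31 from a lymph-node metastasis of the same patient. Cells in RPMI 1640 with 10% FBS were seeded at 3,000 per well and treated 24 h later with 10–300 μM (5 levels) for 24 or 72 h, with cisplatin as control. CCK-8 was read at OD450 after 2 h. Data are % survival, n = 3 independent experiments.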
# WSU-HN31 = experiment: Antiproliferative activity against human WSU-HN31 cells assessed as suppression of cell growth incubated for 24 to 72 hrs by CCK-8 assay; assay type: functional, cell-based; settings: dose 10-300 µM, time 24-72 hrs; outline: as §3
# [4] = Antiproliferative activity against human BNC6 cells assessed as inhibition of cell growth incubated for 72 hrs by CCK-8 assay; assay type: functional, cell-based; settings: BNC6, 72 h; outline: as §2
# BNC6 = experiment: Antiproliferative activity against human BNC6 cells assessed as suppression of cell growth incubated for 24 to 72 hrs by CCK-8 assay; assay type: functional, cell-based; settings: dose 10-300 µM, time 24-72 hrs; outline: as §2
# [5] = Antiproliferative activity against human WSU-HN30 cells assessed as inhibition of cell growth incubated for 72 hrs by CCK-8 assay; assay type: functional, cell-based; settings: WSU-HN30, 72 h; outline: as §3
# [6] = Antiproliferative activity against human WSU-HN31 cells assessed as inhibition of cell growth incubated for 72 hrs by CCK-8 assay; assay type: functional, cell-based; settings: WSU-HN31, 72 h; outline: as §3
# MCF-10A = experiment: as §1; assay type: toxicity; settings: mcf-10a
Compound,IC50 (MDA-MB-231) [µM],IC50 (SK-BR-3) [µM],IC50 (MCF7) [µM],IC50 at 72 h [1] [µM],other results
C=C(C[C@H](NC(=O)OC(C)(C)C)C(=O)OCC)C(=O)NCc1ccc([N+](=O)[O-])cc1,> 1000,< 1000,> 1000,> 1000,
C=C(C[C@H](NC(=O)OC(C)(C)C)C(=O)OC(C)(C)C)C(=O)NCc1ccccc1,< 1000,< 1000,> 1000,> 1000,
C=C(C[C@H](NC(=O)OC(C)(C)C)C(=O)OCC)C(N)=O,< 1000,< 1000,> 1000,> 1000,
C=C(C[C@H](NC(=O)OC(C)(C)C)C(=O)OCC)C(=O)NCc1ccccc1,> 1000,< 1000,> 1000,> 1000,
C=C1C[C@@H](C(=O)OC(C)(C)C)N(C(=O)OC(C)(C)C)C1=O,< 1000,> 1000,> 1000,> 1000,
C=C1C[C@@H](C(=O)OCC)NC1=O,> 1000,> 1000,> 1000,> 1000,
C=C1C[C@@H](C(=O)O)NC1=O,> 1000,> 1000,> 1000,> 1000,
C=C(C[C@H](NC(=O)OC(C)(C)C)C(=O)OCC)C(=O)NCc1ccc(F)cc1,> 1000,< 1000,> 1000,> 1000,
C=C(C[C@H](NC(=O)OC(C)(C)C)C(=O)OCC)C(=O)Nc1ccccc1,> 1000,> 1000,> 1000,> 1000,
C=C(C[C@H](N)C(=O)O)C(N)=O,,,,> 1000,IC50 at 24 h [2]: > 1000 µM
C=C(C[C@H](NC(=O)OC(C)(C)C)C(=O)OCC)C(=O)Nc1ccc(F)cc1,> 1000,< 1000,> 1000,> 1000,
C=C(C[C@H](N)C(=O)O)C(=O)Nc1ccc(F)cc1,,,,> 1000,Activity (BNC3): Dose-Dependent Effect; IC50 [3]: 182 µM; Activity (WSU-HN30): Dose-Dependent Effect; Activity (WSU-HN31): Dose-Dependent Effect; IC50 [4]: 194 µM; Activity (BNC6): Dose-Dependent Effect; IC50 at 24 h [2]: > 1000 µM; IC50 [5]: 220 µM; IC50 [6]: 202 µM
C=C(C[C@H](N)C(=O)O)C(=O)Nc1ccc(Cl)cc1,,,,> 1000,IC50 at 24 h [2]: > 1000 µM
C=C(C[C@H](NC(=O)OC(C)(C)C)C(=O)OC(C)(C)C)C(=O)Nc1ccc(F)cc1,< 1000,< 1000,> 1000,,IC50 (MCF-10A): < 1000 µM
C=C(C[C@H](NC(=O)OC(C)(C)C)C(=O)OCC)C(=O)N1CCCCC1,> 1000,> 1000,> 1000,> 1000,
C=C(C[C@H](NC(=O)OC(C)(C)C)C(=O)OC(C)(C)C)C(=O)NCc1ccc(F)cc1,< 1000,< 1000,> 1000,> 1000,
C=C(C[C@H](NC(=O)OC(C)(C)C)C(=O)OC(C)(C)C)C(=O)NC1CC1,< 1000,< 1000,< 1000,> 1000,
